Laboratory results taken from ChEMBL document CHEMBL1165950, “Design and synthesis of new potent anticancer pyrazoles with high FLT3 kinase inhibitory selectivity” (Bioorg Med Chem, 2010).

What was measured:
Type in all cases: functional
[1] = tested on: SW-620; experiment: Cytotoxicity against human SW620 cells assessed as cell growth at 1 uM after 48 hrs by sulforhodamine B assay; details: SW-620, 48 h, read-out: Activity
[2] = tested on: OVCAR-8; experiment: Cytotoxicity against human OVCAR8 cells assessed as cell growth at 0.001 uM after 48 hrs by sulforhodamine B assay; details: OVCAR-8, 48 h, read-out: Activity
[3] = tested on: 786-0; experiment: Cytotoxicity against human 786-0 cells assessed as cell growth at 10 uM; details: read-out: Activity
Outline: (§1)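 Single-dose NCI-60 screen at 10 µM. Cells were grown in RPMI 1640 with 5% FBS and 2 mM L-glutamine, then treated for 48 h at 37 °C. Protein was measured by SRB staining with absorbance at 515 nm. Percentage growth was recorded, and inhibition percentage was calculated as 100 minus growth percentage.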

[4] = tested on: NCI-H23; experiment: Cytotoxicity against human NCI-H23 cells assessed as cell growth at 0.001 uM after 48 hrs by sulforhodamine B assay; details: NCI-H23, 48 h, read-out: Activity
[5] = tested on: M14; experiment: Cytotoxicity against human M14 cells assessed as cell growth at 0.01 uM after 48 hrs by sulforhodamine B assay; details: M14, 48 h, read-out: Activity
[6] = tested on: OVCAR-4; experiment: Cytotoxicity against human OVCAR4 cells assessed as cell growth at 0.01 uM after 48 hrs by sulforhodamine B assay; details: OVCAR-4, 48 h, read-out: Activity
[7] = tested on: HCT-116; experiment: Growth inhibition of human HCT116 cells after 48 hrs by sulforhodamine B assay; details: HCT-116, 48 h
Outline: (§2)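 NCI 60-cell screen, five-dose mode. Cells grown in RPMI 1640 with 5% FBS and 2 mM L-glutamine and plated at 5000-40,000 cells/well according to doubling time. After 24 h preincubation, a Tz plate was TCA-fixed. Five concentrations (10-fold or 1/2 log dilutions) were applied for 48 h at 37 °C. SRB staining read at 515 nm. IC50 taken from [(Ti-Tz)/(C-Tz)]×100 = 50.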

[8] = Cytotoxicity against human Hs 578T cells assessed as cell growth at 10 uM; details: read-out: Activity; outline: as §1
[9] = tested on: MOLT-4; experiment: Cytotoxicity against human MOLT4 cells assessed as cell growth at 1 uM after 48 hrs by sulforhodamine B assay; details: MOLT-4, 48 h, read-out: Activity
[10] = tested on: U-251; experiment: Cytotoxicity against human U251 cells assessed as cell growth at 1 uM after 48 hrs by sulforhodamine B assay; details: U-251, 48 h, read-out: Activity
[11] = tested on: SF-539; experiment: Growth inhibition of human SF539 cells after 48 hrs by sulforhodamine B assay; details: SF-539, 48 h; outline: as §2
[12] = tested on: DU-145; experiment: Cytotoxicity against human DU145 cells assessed as cell growth at 0.001 uM after 48 hrs by sulforhodamine B assay; details: DU-145, 48 h, read-out: Activity
[13] = tested on: EKVX; experiment: Cytotoxicity against human EKVX cells assessed as cell growth at 1 uM after 48 hrs by sulforhodamine B assay; details: read-out: Activity
[14] = tested on: HT-29; experiment: Cytotoxicity against human HT-29 cells assessed as cell growth at 10 uM; details: read-out: Activity; outline: as §1
[15] = tested on: SR; experiment: Cytotoxicity against human SR cells assessed as cell growth at 10 uM; details: read-out: Activity
Outline: (§3)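 NCI-60 screen: cells grown in RPMI 1640 with 5% FBS and 2 mM L-glutamine, plated at 5000–40,000 cells/well according to doubling time, and preincubated 24 h at 37 °C, 5% CO2. The single 10 µM dose (DMSO stock) was added, then incubated 48 h. Cells were TCA-fixed and stained with 0.4% SRB, read at 515 nm, and growth % calculated against time-zero and control plates.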

[16] = tested on: HT-29; experiment: Cytotoxicity against human HT-29 cells assessed as cell growth at 1 uM after 48 hrs by sulforhodamine B assay; details: HT-29, 48 h, read-out: Activity
[17] = tested on: T47D; experiment: Cytotoxicity against human T47D cells assessed as cell growth at 100 nM after 48 hrs by sulforhodamine B assay; details: read-out: Activity
[18] = tested on: COLO 205; experiment: Cytotoxicity against human COLO205 cells assessed as cell growth at 1 uM after 48 hrs by sulforhodamine B assay; details: COLO 205, 48 h, read-out: Activity
Outline: (§4)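 NCI-60 five-dose screen. Cells were grown in RPMI 1640 with 5% FBS and 2 mM L-glutamine, plated at 5000–40,000 cells/well and preincubated for 24 h. Time-zero plates were TCA-fixed. DMSO-solubilized drug was added at five concentrations (10-fold or ½-log serial dilutions) for 48 h at 37 °C, 5% CO2. Cells were TCA-fixed, stained with 0.4% SRB and read at 515 nm. Percent growth used time-zero, control and test absorbances.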

[19] = Cytotoxicity against human Hs 578T cells assessed as cell growth at 0.01 uM after 48 hrs by sulforhodamine B assay; details: read-out: Activity
[20] = tested on: MOLT-4; experiment: Cytotoxicity against human MOLT4 cells assessed as cell growth at 0.001 uM after 48 hrs by sulforhodamine B assay; details: MOLT-4, 48 h, read-out: Activity
[21] = tested on: CCRF-CEM; experiment: Cytotoxicity against human CCRF-CEM cells assessed as cell growth at 100 nM after 48 hrs by sulforhodamine B assay; details: read-out: Activity; outline: as §4
[22] = tested on: CAKI-1; experiment: Cytotoxicity against human Caki1 cells assessed as cell growth at 100 nM after 48 hrs by sulforhodamine B assay; details: CAKI-1, 48 h, read-out: Activity
[23] = tested on: PC-3; experiment: Cytotoxicity against human PC3 cells assessed as cell growth at 0.001 uM after 48 hrs by sulforhodamine B assay; details: PC-3, 48 h, read-out: Activity
[24] = tested on: A498; experiment: Cytotoxicity against human A498 cells assessed as cell growth at 1 uM after 48 hrs by sulforhodamine B assay; details: A498, 48 h, read-out: Activity; outline: as §4
[25] = tested on: T47D; experiment: Cytotoxicity against human T47D cells assessed as cell growth at 10 uM; details: read-out: Activity; outline: as §3
[26] = tested on: EKVX; experiment: Cytotoxicity against human EKVX cells assessed as cell growth at 100 nM after 48 hrs by sulforhodamine B assay; details: read-out: Activity
[27] = tested on: HCT-15; experiment: Cytotoxicity against human HCT15 cells assessed as cell growth at 0.001 uM after 48 hrs by sulforhodamine B assay; details: HCT-15, 48 h, read-out: Activity
[28] = tested on: OVCAR-3; experiment: Growth inhibition of human OVCAR-3 cells after 48 hrs by sulforhodamine B assay; details: OVCAR-3, 48 h; outline: as §2
[29] = tested on: TK-10; experiment: Cytotoxicity against human TK10 cells assessed as cell growth at 0.01 uM after 48 hrs by sulforhodamine B assay; details: TK-10, 48 h, read-out: Activity
[30] = tested on: ACHN; experiment: Growth inhibition of human ACHN cells after 48 hrs by sulforhodamine B assay
Outline: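 NCI five-dose SRB assay in RPMI 1640 with 5% FBS and 2 mM L-glutamine. Cells were preincubated 24 h, then exposed 48 h at 37 °C to five concentrations (10-fold or half-log serial dilutions from DMSO stocks). TCA fixation, SRB staining, and absorbance at 515 nm followed. IC50 was taken where [(Ti−Tz)/(C−Tz)]×100 = 50, with Tz as time-zero cell density.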

[31] = read-out: LC50 (the source's name)

SMILES: Cc1cc(O)cc(-c2nn(CC#N)cc2-c2ccnc(-c3ccc(Oc4ccccc4)cc3)c2)c1
- growth at 1 µM [1]: -52%
- growth at 0.001 µM [2]: 96%
- growth at 10 µM [3]: 58.1%
- growth at 0.001 µM [4]: 91%
- growth at 0.01 µM [5]: 96%
- growth at 0.01 µM [6]: 112%
- GI50 [7]: 1.56 µM
- TGI [7]: 2.9 µM
- CC50 [7, 31]: 5.38 µM
- growth at 10 µM [8]: 75.9%
- growth at 1 µM [9]: -16%
- growth at 1 µM [10]: -97%
- GI50 [11]: 3.38 µM
- TGI [11]: 13.5 µM
- CC50 [11, 31]: 44 µM
- growth at 0.001 µM [12]: 104%
- growth at 1 µM [13]: -4%
- growth at 10 µM [14]: 0.27%
- growth at 10 µM [15]: 32.4%
- growth at 1 µM [16]: -65%
- growth at 0.1 µM [17]: 84%
- growth at 1 µM [18]: -94%
- growth at 0.01 µM [19]: 91%
- growth at 0.001 µM [20]: 99%
- growth at 0.1 µM [21]: 86%
- growth at 0.1 µM [22]: 75%
- growth at 0.001 µM [23]: 98%
- growth at 1 µM [24]: 26%
- growth at 10 µM [25]: 14.2%
- growth at 0.1 µM [26]: 77%
- growth at 0.001 µM [27]: 94%
- GI50 [28]: 1.88 µM
- TGI [28]: 3.95 µM
- CC50 [28, 31]: 8.29 µM
- growth at 0.01 µM [29]: 99%
- GI50 [30]: 2.84 µM
- LC50 (concentration giving 50% net cell kill) [30]: 33.8 µM
- TGI [30]: 9.14 µM
